We go through 8 compounds from ChEMBL document CHEMBL1151764, “Search for inhibitors of bacterial and human protein kinases among derivatives of diazepines[1,4] annelated with maleimide and indole cycles” (J Med Chem, 2008).

Experiment [1] concerns the target T1, NUAK family SNF1-like kinase 1 (Homo sapiens, UniProt O60285).
T1 sequence (O60285 whole entry): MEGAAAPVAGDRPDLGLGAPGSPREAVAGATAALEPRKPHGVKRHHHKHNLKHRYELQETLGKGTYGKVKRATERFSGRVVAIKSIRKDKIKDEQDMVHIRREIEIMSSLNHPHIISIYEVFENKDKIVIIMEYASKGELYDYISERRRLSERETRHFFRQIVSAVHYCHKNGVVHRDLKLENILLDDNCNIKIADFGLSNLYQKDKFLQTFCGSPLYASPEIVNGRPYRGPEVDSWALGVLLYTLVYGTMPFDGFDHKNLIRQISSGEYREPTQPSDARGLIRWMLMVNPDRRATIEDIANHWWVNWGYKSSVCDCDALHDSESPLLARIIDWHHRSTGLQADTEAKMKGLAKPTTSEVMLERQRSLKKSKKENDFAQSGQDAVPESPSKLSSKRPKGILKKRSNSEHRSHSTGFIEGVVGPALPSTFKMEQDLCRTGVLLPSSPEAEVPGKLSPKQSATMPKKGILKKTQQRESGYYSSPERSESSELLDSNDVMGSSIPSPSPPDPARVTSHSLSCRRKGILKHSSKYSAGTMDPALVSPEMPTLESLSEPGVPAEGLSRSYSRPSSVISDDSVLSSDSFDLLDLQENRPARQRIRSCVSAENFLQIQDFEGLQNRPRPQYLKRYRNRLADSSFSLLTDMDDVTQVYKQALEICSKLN
The experiment in a line: Inhibition of human ARK5.

Experiment [2] addresses Serine/threonine-protein kinase B-raf (Homo sapiens, UniProt P15056, V600E). In words: Inhibition of human B-RAF-V600E mutant.
For experiment [3], the target named is Cyclin-dependent kinase 2 (Homo sapiens, UniProt P24941). In words: Inhibition of human CDK2/CycA.
Experiment [4] has as its target Cyclin-dependent kinase 4/cyclin D1 (Homo sapiens, UniProt P11802). In words: Inhibition of human CDK4/CycD1. Format: protein-complex assay.
The target in a further experiment is Insulin receptor (Homo sapiens, UniProt P06213). In words: Inhibition of human INSR.
Insulin receptor, sequence (P06213 28-758 limits assumed): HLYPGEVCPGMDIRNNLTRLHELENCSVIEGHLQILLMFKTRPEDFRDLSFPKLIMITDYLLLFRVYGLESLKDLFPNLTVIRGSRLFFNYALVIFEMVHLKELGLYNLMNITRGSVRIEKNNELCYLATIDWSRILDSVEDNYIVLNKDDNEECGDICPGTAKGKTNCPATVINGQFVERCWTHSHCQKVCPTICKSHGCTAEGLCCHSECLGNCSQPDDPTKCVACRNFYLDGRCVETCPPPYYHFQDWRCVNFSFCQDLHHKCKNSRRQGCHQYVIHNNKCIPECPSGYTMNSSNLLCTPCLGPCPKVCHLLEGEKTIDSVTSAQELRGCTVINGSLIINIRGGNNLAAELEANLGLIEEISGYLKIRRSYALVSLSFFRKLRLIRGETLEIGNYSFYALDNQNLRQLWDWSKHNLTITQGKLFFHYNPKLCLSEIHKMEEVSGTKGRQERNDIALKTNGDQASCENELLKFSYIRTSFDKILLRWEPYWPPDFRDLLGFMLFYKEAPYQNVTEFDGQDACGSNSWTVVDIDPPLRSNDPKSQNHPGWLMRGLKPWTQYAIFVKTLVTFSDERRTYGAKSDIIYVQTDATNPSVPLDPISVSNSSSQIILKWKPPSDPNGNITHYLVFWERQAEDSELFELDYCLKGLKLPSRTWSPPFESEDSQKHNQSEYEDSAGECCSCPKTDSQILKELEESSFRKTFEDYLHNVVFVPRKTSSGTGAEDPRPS
Insulin receptor, sequence (P06213 763-1382 limits assumed): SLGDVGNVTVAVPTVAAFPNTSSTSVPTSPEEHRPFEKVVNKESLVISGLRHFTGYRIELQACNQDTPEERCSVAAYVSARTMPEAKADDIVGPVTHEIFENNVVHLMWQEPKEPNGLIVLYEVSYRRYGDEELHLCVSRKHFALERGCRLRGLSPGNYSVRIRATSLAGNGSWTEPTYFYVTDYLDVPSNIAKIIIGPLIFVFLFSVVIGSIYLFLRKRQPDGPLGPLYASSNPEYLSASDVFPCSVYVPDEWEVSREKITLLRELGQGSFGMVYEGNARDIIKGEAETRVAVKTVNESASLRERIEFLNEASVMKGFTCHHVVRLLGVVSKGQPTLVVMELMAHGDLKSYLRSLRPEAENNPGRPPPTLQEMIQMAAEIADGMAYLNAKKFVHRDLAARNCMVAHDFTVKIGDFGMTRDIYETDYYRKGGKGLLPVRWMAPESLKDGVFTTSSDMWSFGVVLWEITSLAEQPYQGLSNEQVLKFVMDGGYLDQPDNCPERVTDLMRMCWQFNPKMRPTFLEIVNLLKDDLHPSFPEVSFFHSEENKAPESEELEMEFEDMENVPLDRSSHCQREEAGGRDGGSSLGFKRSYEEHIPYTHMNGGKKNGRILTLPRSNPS
Experiment [5] concerns the target Hepatocyte growth factor receptor (Homo sapiens, UniProt P08581). The experiment in a line: Inhibition of human MET.
For experiment [6], the target named is Platelet-derived growth factor receptor beta (Homo sapiens, UniProt P09619). The experiment in a line: Inhibition of human PDGFRbeta.
Experiment [7] has as its target Epidermal growth factor receptor (Homo sapiens, UniProt P00533). The experiment in a line: Inhibition of human EGFR.
The next experiment concerns the target T2, Ephrin type-B receptor 4 (Homo sapiens, UniProt P54760).
T2 sequence (P54760 whole entry): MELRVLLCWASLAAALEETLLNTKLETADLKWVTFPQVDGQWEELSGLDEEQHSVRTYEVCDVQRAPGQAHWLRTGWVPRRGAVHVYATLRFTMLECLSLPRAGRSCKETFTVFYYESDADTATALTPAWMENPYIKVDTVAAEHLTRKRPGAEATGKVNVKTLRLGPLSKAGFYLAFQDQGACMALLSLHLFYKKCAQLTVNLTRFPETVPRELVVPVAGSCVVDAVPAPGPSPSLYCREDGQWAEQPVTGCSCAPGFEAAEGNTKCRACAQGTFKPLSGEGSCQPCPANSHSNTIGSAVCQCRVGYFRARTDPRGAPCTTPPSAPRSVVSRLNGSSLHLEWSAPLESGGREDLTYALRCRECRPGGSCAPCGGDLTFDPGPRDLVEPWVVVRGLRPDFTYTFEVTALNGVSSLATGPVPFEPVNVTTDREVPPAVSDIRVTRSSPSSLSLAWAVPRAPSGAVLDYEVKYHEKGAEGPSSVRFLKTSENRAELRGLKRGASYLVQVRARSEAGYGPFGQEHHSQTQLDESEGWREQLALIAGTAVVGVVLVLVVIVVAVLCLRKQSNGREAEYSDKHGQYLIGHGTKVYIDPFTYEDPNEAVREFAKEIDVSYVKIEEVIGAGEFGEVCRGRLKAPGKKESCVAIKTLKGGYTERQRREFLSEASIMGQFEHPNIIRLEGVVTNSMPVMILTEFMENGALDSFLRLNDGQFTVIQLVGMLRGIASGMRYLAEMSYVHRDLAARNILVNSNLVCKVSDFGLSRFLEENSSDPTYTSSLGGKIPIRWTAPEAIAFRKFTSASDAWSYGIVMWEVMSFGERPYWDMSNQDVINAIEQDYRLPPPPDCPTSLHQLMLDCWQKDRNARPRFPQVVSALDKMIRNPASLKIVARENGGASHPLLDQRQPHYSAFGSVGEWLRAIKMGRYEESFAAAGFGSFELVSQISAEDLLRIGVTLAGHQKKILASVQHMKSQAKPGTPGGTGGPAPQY
In words: Inhibition of human EPHB4.

In experiment [8] the test system is Streptomyces coelicolor. The experiment in a line: Inhibition of Ca(2+)/Calmodulin-dependent aph8 phosphorylation in Streptomyces coelicolor cell lysate assessed as [32Pi] incorporation into aph8 at 500 nM by microplate scintillation counter relative to control. More on the design: scale not given: the % may be the effect or the level left. The method in brief: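 Radiometric in vitro assay of actinobacterial protein kinases. Kinases incubated under standard conditions with [γ-³²P]ATP and aphVIII as substrate, with or without modulators or inhibitors. Read-out was incorporation of the γ-phosphoryl residue into aphVIII.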

Experiment [9] deals with Streptomyces coelicolor. In words: Inhibition of aph8-induced kanamycin phosphorylation in Streptomyces coelicolor cell lysate assessed as [32Pi] incorporation into kanamycin at 10 uM by microplate scintillation counter relative to control. Further details: scale not given: the % may be the effect or the level left.
Experiment [10] concerns Streptomyces lividans. In words: Inhibition of aph8 positive Streptomyces lividans at 5 uM after 20 hrs by paper disk method. Format: functional. The following applies: read-out: IZ. The method in brief:
(§1)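 Test culture was Streptomyces lividans carrying plasmid pSU23 with the aphVIII gene, whose kanamycin-inactivating activity depends on Ser/Thr kinase phosphorylation. Paper disks (7 mm) held kanamycin (5 µg/disk) plus test compound at subtoxic amounts, about half the minimal growth-inhibitory dose. Disks went on plates of log-phase cells at 28 °C for 20 h. Read-out was lysis zone diameter.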

Experiment [11] deals with Streptomyces lividans. In words: Inhibition of aph8 positive Streptomyces lividans at 10 uM after 20 hrs by paper disk method. Type of experiment: functional. The conditions noted are these: read-out: IZ. The method in brief:
as §1

Experiment [12] relates to Streptomyces lividans. In words: Inhibition of aph8 positive Streptomyces lividans at 25 uM after 20 hrs by paper disk method. Format: functional. The following applies: read-out: IZ. The method in brief: as §1
The subject of experiment [13] is Streptomyces lividans. In words: Inhibition of aph8 positive Streptomyces lividans at 50 uM after 20 hrs by paper disk method. Type of experiment: functional. The following applies: read-out: IZ. The method in brief:
as §1

Experiment [14] deals with Streptomyces lividans. The experiment in a line: Inhibition of aph8 positive Streptomyces lividans at 100 uM after 20 hrs by paper disk method. The following applies: read-out: IZ. Type of experiment: functional. The method in brief:
as §1

Experiment [15] concerns the target RAC-alpha serine/threonine-protein kinase (Homo sapiens, UniProt P31749). The experiment in a line: Inhibition of human AKT1.
Experiment [16] has as its target Serine/threonine-protein kinase PLK1 (Homo sapiens, UniProt P53350). The experiment in a line: Inhibition of human PLK1.
The target of experiment [17] is Proto-oncogene tyrosine-protein kinase Src (Homo sapiens, UniProt P12931). In words: Inhibition of human SRC.
Experiment [18] concerns the target Receptor tyrosine-protein kinase erbB-2 (Homo sapiens, UniProt P04626). The experiment in a line: Inhibition of human ERBB2.
The target in the next experiment is Focal adhesion kinase 1 (Homo sapiens, UniProt Q05397). In words: Inhibition of human FAK.
Experiment [19] addresses Insulin-like growth factor 1 receptor (Homo sapiens, UniProt P08069). The experiment in a line: Inhibition of human IGF1R.
The target in experiment [20] is Vascular endothelial growth factor receptor 2 (Homo sapiens, UniProt P35968). The experiment in a line: Inhibition of human VEGFR2.
The target in a further experiment is Angiopoietin-1 receptor (Homo sapiens, UniProt Q02763). The experiment in a line: Inhibition of human TIE2.
Experiment [21] deals with Vascular endothelial growth factor receptor 3 (Homo sapiens, UniProt P35916). The experiment in a line: Inhibition of human VEGFR3.

One may read the pIC50 as −log10 of the IC50, conventionally taken in molar units.

pIC50: −log10 of the molar value.

Hepatocyte growth factor receptor, sequence (P08581 whole entry): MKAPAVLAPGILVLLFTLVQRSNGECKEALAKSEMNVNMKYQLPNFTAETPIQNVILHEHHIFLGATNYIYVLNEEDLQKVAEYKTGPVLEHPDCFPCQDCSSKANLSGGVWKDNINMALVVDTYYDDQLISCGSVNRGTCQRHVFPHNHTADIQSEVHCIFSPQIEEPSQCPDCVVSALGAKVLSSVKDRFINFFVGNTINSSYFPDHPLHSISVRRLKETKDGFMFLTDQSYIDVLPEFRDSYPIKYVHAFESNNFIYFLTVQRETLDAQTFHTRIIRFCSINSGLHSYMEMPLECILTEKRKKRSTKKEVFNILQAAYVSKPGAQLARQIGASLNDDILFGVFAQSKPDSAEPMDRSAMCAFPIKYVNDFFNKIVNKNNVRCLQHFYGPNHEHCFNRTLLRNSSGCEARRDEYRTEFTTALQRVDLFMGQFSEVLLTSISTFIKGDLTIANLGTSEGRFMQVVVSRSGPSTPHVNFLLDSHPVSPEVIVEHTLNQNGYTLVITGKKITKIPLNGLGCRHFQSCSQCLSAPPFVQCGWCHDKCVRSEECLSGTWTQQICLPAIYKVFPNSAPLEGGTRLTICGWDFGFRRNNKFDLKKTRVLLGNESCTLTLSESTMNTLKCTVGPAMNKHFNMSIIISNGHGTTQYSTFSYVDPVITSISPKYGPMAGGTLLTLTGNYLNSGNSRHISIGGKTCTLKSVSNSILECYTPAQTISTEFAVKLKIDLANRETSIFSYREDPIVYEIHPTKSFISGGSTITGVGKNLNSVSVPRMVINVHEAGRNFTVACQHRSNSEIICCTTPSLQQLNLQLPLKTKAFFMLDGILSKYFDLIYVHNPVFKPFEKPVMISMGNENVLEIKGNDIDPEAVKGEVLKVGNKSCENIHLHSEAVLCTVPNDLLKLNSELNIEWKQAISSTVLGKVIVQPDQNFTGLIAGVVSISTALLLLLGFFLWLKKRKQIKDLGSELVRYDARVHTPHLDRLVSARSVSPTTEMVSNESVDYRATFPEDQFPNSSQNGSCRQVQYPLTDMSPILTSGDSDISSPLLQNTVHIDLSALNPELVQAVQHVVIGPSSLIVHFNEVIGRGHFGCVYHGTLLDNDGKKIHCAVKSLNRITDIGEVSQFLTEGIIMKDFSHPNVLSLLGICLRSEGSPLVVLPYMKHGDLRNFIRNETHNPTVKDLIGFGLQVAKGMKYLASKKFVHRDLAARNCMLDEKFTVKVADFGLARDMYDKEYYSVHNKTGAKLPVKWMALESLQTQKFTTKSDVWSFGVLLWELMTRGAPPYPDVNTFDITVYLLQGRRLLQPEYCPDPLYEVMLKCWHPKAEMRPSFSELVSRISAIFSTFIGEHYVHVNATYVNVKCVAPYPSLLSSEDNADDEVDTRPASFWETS
Cyclin-dependent kinase 4/cyclin D1, sequence (P11802 whole entry): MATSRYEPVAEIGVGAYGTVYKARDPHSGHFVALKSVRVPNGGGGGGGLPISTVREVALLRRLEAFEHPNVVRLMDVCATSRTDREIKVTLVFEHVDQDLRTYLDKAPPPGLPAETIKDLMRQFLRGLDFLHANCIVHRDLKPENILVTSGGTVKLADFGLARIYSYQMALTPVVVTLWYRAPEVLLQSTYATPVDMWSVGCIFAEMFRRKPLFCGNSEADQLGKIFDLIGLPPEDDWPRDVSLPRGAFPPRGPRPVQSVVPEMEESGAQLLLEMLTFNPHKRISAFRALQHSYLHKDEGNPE
Cyclin-dependent kinase 4/cyclin D1, sequence (P24385 whole entry, further chain): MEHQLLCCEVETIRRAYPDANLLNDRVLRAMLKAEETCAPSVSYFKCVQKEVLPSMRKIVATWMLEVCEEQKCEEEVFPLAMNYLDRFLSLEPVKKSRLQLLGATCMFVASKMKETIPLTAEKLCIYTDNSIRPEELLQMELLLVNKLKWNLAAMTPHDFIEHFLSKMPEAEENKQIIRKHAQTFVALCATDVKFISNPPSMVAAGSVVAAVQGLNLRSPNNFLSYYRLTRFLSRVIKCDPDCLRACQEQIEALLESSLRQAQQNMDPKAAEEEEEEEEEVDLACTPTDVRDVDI
Serine/threonine-protein kinase B-raf, sequence (P15056 2-766 V600E limits assumed): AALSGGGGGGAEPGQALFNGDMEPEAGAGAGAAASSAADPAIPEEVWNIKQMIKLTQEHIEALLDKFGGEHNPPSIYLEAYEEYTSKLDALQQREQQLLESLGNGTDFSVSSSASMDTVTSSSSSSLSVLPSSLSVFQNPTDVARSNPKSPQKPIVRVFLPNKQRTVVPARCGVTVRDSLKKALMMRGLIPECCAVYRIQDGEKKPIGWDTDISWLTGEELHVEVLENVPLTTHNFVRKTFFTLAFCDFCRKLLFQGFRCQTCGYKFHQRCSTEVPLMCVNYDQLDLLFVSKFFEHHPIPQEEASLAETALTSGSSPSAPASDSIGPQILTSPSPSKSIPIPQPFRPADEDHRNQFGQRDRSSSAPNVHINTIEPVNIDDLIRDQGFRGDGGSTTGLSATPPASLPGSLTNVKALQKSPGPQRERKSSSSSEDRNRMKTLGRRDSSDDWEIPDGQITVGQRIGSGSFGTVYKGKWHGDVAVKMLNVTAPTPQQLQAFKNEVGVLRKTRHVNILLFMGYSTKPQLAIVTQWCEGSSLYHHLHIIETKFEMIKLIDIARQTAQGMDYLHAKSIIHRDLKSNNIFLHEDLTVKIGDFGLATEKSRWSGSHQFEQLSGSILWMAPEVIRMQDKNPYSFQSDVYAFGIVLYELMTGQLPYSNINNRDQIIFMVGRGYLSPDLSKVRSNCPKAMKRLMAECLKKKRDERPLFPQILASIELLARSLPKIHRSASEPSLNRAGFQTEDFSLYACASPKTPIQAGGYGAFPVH
RAC-alpha serine/threonine-protein kinase, sequence (P31749 whole entry): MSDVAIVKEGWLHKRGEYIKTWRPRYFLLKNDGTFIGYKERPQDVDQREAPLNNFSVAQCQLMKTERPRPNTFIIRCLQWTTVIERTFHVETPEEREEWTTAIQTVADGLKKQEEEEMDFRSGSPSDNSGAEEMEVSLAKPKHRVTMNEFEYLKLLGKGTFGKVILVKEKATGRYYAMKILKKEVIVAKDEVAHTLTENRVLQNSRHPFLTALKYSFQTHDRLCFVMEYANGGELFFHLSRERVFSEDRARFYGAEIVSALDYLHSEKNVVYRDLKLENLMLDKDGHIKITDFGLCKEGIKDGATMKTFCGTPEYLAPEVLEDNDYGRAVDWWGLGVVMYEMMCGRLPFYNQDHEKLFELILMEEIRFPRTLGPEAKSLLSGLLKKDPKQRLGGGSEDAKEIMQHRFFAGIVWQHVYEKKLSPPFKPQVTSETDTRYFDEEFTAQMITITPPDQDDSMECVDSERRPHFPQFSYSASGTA

`CNC(=N)SCCCn1c(=O)c2c(c1=O)n1c3ccccc3cc1c1cccc3ccn2c31`: the pIC50 in [1] was 5.01; in experiment [2], 5.08; in [3], 5.20; in experiment [4], 5.21; against Insulin receptor, 5.20; in experiment [5] it was 5.13. In addition, the results for the pIC50 (in [6]; in experiment [7]; on Ephrin type-B receptor 4) were 5.17, 5.00 and 5.41, respectively.

As for `COc1ccc(S(=O)(=O)Nc2ccccc2CN(C)C/C=C/c2ccc(Cl)cc2)cc1`, the Activity in the experiment with Streptomyces coelicolor [8] came to 352%.

As for `CNC(=N)SCCCN1C(=O)C2=C(C1=O)n1ccc3cccc(c31)C1Cc3ccccc3N21` (centres undefined), the pIC50 was 5.10 in experiment [2]; 5.28 in [3]; 5.24 in experiment [4]; 5.29 against Insulin receptor; 5.17 in experiment [5].

Regarding `CCN(CC)Cc1cn2c3c(cccc13)C1Cc3ccccc3N1C1=C2C(=O)NC1=O` (centres undefined), the Activity with Streptomyces coelicolor [9] stood at 92%. The zone of inhibition at 5 µM in the experiment on Streptomyces lividans [10] came to 0 mm. Further, the zone of inhibition at 10 µM in the experiment with Streptomyces lividans [11] came to 0 mm. The zone of inhibition at 25 µM in the experiment with Streptomyces lividans [12] was 7.5 mm. For the same compound, the zone of inhibition at 50 µM with Streptomyces lividans [13] was 9 mm. Moreover, the zone of inhibition at 100 µM in the experiment with Streptomyces lividans [14] came to 12 mm.

For the compound `N=C(N)SCCCn1c(=O)c2c(c1=O)n1c3ccccc3cc1c1cccc3ccn2c31`, the pIC50 was 5.05 in experiment [15]; 5.92 in experiment [2]; 5.44 in experiment [3]; 5.57 in [4]; 5.59 against Insulin receptor; 5.48 in experiment [5]. Besides, the pIC50 was 5.38 in experiment [6]; 5.00 in experiment [16]; 5.42 in [17]; 5.64 against Ephrin type-B receptor 4; 5.11 in experiment [18]; 5.36 against Focal adhesion kinase 1. Moreover, the figures for the pIC50 in experiment [19] and in experiment [20] were 5.40 and 5.39, respectively.

As for `N=C(Nc1ccccc1)SCCCN1C(=O)C2=C(C1=O)n1ccc3cccc(c31)C1Cc3ccccc3N21` (centres undefined), the pIC50 in experiment [3] was 5.29; in [4] it was 5.10; on Angiopoietin-1 receptor, 5.05; in experiment [7], 5.02; in experiment [19] it was 5.64; in experiment [20] it was 5.37. Also, in experiment [21], the pIC50 is 5.02.

Turning to `C=CCNC(=N)SCCCN1C(=O)C2=C(C1=O)n1ccc3cccc(c31)C1Cc3ccccc3N21` (centres undefined), the pIC50 in experiment [4] is 5.16.

As to `CN([C@@H](Cc1ccc(OS(=O)(=O)c2cccc3cnccc23)cc1)C(=O)N1CCN(c2ccccc2)CC1)S(=O)(=O)c1cccc2cnccc12`, the Activity with Streptomyces coelicolor [8] is 113%.
